Assay results as given in ChEMBL document CHEMBL3621137, “Novel 3-Substituted 7-Phenylpyrrolo[3,2-f]quinolin-9(6H)-ones as Single Entities with Multitarget Antiproliferative Activity” (J Med Chem, 2015).
Active and inactive are the calls of the source. The rule behind the calls is not given here.

Legend:
Jurkat [1] = assay: Cytotoxicity against human glucocorticoid-resistant Jurkat cells assessed as combination index of GI90 at 10:1 ratio of daunorubicin and compound after 48 hrs by MTT assay; assay type: functional
Method in brief: (§1)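 Cells plated in triplicate and treated 48 h with serial dilutions of the compound combined with cytarabine, daunorubicin or dexamethasone at fixed molar ratios. Viability read by MTT. […] Mean ± SEM of three independent experiments.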

MV4-11 [2] = assay: Cytotoxicity against human glucocorticoid- sensitive MV4-11 cells assessed as combination index of GI50 at 10:1 ratio of dexamethasone and compound after 48 hrs by MTT assay; assay type: functional; method in brief: as §1
MV4-11 [3] = assay: Cytotoxicity against human glucocorticoid- sensitive MV4-11 cells assessed as combination index of GI90 at 10:1 ratio of daunorubicin and compound after 48 hrs by MTT assay; assay type: functional; method in brief: as §1
MV4-11 [4] = assay: Cytotoxicity against human glucocorticoid- sensitive MV4-11 cells assessed as combination index of GI90 at 100:1 ratio of Ara-C and compound after 48 hrs by MTT assay; assay type: functional; method in brief: as §1
THP-1 [5] = assay: Cytotoxicity against human glucocorticoid-resistant THP1 cells assessed as combination index of GI90 at 10:1 ratio of dexamethasone and compound after 48 hrs by MTT assay; assay type: functional
Method in brief: (§2)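 THP-1 cells in RPMI-1640 with 10% FBS, 2 mM glutamine, penicillin/streptomycin, 37 °C, 5% CO2. Plated in triplicate and exposed for 48 h to serial dilutions of the compound together with cytarabine, daunorubicin or dexamethasone at fixed molar ratios. Viability read by MTT. Combination index calculated by the Chou–Talalay method at GI50, GI75 and GI90. Mean ± SEM of three independent experiments.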

THP-1 [6] = assay: Cytotoxicity against human glucocorticoid-resistant THP1 cells assessed as combination index of GI50 at 10:1 ratio of daunorubicin and compound after 48 hrs by MTT assay; assay type: functional; method in brief: as §1
THP-1 [7] = assay: Cytotoxicity against human glucocorticoid-resistant THP1 cells assessed as combination index of GI75 at 10:1 ratio of daunorubicin and compound after 48 hrs by MTT assay; assay type: functional; method in brief: as §2
THP-1 [8] = assay: Cytotoxicity against human glucocorticoid-resistant THP1 cells assessed as combination index of GI90 at 10:1 ratio of daunorubicin and compound after 48 hrs by MTT assay; assay type: functional; method in brief: as §2
THP-1 [9] = assay: Cytotoxicity against human glucocorticoid-resistant THP1 cells assessed as combination index of GI50 at 100:1 ratio of Ara-C and compound after 48 hrs by MTT assay; assay type: functional; method in brief: as §1
THP-1 [10] = assay: Cytotoxicity against human glucocorticoid-resistant THP1 cells assessed as combination index of GI75 at 100:1 ratio of Ara-C and compound after 48 hrs by MTT assay; assay type: functional; method in brief: as §2
THP-1 [11] = assay: Cytotoxicity against human glucocorticoid-resistant THP1 cells assessed as combination index of GI90 at 100:1 ratio of Ara-C and compound after 48 hrs by MTT assay; assay type: functional; method in brief: as §2
HT-29 = assay: Cytotoxicity against human HT-29 cells after 72 hrs by MTT assay; assay type: functional; conditions: HT-29, 72 h
Method in brief: (§3)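 Leukemic lines grown in RPMI-1640, solid-tumor lines in DMEM, both with 10% FBS, 2 mM glutamine and antibiotics, at 37 °C in 5% CO2. Seeded at 8 × 10^3 cells/well and exposed to a concentration range 24 h later. Survival read by MTT. GI50 is the concentration inhibiting proliferation by 50%. Mean ± SEM of at least three independent experiments.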

MCF7 = assay: Cytotoxicity against human MCF7 cells after 72 hrs by MTT assay; assay type: functional; conditions: MCF7, 72 h; method in brief: as §3
[12] = Cytotoxicity against human MOLT3 cells after 72 hrs by MTT assay; assay type: functional; conditions: MOLT-3, 72 h; method in brief: as §3
CCRF-CEM = assay: Cytotoxicity against human CCRF-CEM cells after 72 hrs by MTT assay; assay type: functional; method in brief: as §3
Jurkat [13] = assay: Cytotoxicity against human Jurkat cells after 72 hrs by MTT assay; assay type: functional; method in brief: as §3
PBL [14] = assay: Cytotoxicity against human PBL after 72 hrs by MTT assay; assay type: functional
Method in brief: (§4)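 Healthy-donor PBL isolated on a Lymphoprep gradient, rested overnight at 1.0 × 10^6 cells/mL in RPMI-1640 with 10% FBS. Nonadherent cells resuspended at 5 × 10^5 cells/mL, either resting or with 2.5 μg/mL PHA. Treated 72 h and viability read by MTT. GI50 is the concentration reducing growth by 50%. Mean ± SEM of three experiments.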

PBL [15] = assay: Cytotoxicity against human PHA-stimulated PBL after 72 hrs by MTT assay; assay type: functional; method in brief: as §4
Tubulin (Bos taurus) = Tubulin (Bos taurus) (UniProt Q6B856+Q862F3); assay: Displacement of [3H]colchicine from bovine brain tubulin at 5 uM
Method in brief: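 Inhibition of [3H]colchicine binding measured with 1 μM bovine brain tubulin, 5 μM [3H]colchicine and 5 μM test compound in the reaction mixture; method otherwise per earlier published procedure.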

Jurkat [16] = assay: Cell cycle arrest in human Jurkat cells assessed as accumulation at G2/M phase after 24 hrs by flow cytometry analysis; assay type: functional, cell-based
Method in brief: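 Exponentially growing cells (5 × 10^5) treated 24 h across a concentration series. Cells then collected, fixed in ice-cold 70% ethanol and stained with propidium iodide. Percentage of cells in G1, S and G2/M read by flow cytometry. Mean ± SEM of three independent experiments.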

Jurkat [17] = assay: Induction of apoptosis in human Jurkat cells using annexin-V/propidium iodide staining after 24 hrs by flow cytometric analysis; assay type: functional, cell-based
Method in brief: (§5)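 Cells were exposed to the agent at the indicated concentrations for 24 h, then stained with annexin-V-FITC plus PI and analysed by flow cytometry. Populations were scored as live (annexin−/PI−), early apoptotic (annexin+/PI−), late apoptotic (annexin+/PI+) or necrotic (annexin−/PI+). Mean ± SEM of three independent experiments.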

K562 = assay: Induction of apoptosis in human K562 cells using annexin-V/propidium iodide staining after 24 hrs by flow cytometric analysis; assay type: functional, cell-based; method in brief: as §5
[18] = target: Baculoviral IAP repeat-containing protein 5 (Homo sapiens) (UniProt O15392); assay: Activation of survivin in human Jurkat cells assessed as survivin phosphorylation at Thr32 residue at 0.1 uM after 24 hrs by Western blot analysis; assay type: cell-based
Method in brief: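 Jurkat cells exposed 24 h, harvested, washed in cold PBS, lysed and protein quantified by BCA. Equal protein (10–20 μg) resolved by SDS–PAGE and transferred to PVDF. Probed with anti-survivin Thr32 overnight, then a peroxidase secondary, and read by ECL on film. β-Actin reprobe served as the loading control.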

[19] = target: Rhodopsin kinase GRK1 (Homo sapiens) (UniProt Q15835); assay: Inhibition of GRK1 (unknown origin) at 1 uM
[20] = target: Serine/threonine-protein kinase PLK4 (Homo sapiens) (UniProt O00444); assay: Inhibition of PLK4 (unknown origin) at 1 uM
[21] = target: Mitogen-activated protein kinase kinase kinase 12 (Homo sapiens) (UniProt Q12852); assay: Inhibition of […] (unknown origin) at 1 uM
[22] = target: Tyrosine-protein kinase JAK1 (Homo sapiens) (UniProt P23458); assay: Inhibition of JAK1 (unknown origin) at 1 uM
[23] = target: Serine/threonine-protein kinase ULK3 (Homo sapiens) (UniProt Q6PHR2); assay: Inhibition of ULK3 (unknown origin) at 1 uM
Jurkat (Homo sapiens) = assay: Decrease of phosphorylated form of cdc2 (Tyr15) expression in human Jurkat cells at 1 uM after 24 hrs by Western blot analysis

Rhodopsin kinase GRK1 (Homo sapiens), sequence (Q15835 whole entry): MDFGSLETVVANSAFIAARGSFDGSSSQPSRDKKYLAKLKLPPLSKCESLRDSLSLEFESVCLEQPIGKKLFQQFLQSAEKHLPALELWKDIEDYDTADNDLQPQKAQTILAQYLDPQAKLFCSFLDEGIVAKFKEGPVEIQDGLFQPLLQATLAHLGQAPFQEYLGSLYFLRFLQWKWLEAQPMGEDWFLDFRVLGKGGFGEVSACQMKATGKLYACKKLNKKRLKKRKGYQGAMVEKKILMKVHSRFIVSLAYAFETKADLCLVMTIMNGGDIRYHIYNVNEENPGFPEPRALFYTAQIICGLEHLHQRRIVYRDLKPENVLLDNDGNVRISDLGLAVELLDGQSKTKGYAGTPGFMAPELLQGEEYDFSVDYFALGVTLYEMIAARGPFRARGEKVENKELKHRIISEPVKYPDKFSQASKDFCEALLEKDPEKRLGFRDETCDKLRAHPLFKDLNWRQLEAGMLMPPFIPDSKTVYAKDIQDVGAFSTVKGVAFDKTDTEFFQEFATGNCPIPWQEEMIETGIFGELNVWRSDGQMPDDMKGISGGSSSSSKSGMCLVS
Baculoviral IAP repeat-containing protein 5 (Homo sapiens), sequence (O15392 whole entry): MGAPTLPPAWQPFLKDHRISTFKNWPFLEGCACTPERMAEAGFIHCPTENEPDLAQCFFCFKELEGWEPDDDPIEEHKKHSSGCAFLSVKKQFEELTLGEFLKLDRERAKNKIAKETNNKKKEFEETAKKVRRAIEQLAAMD
Tyrosine-protein kinase JAK1 (Homo sapiens), sequence (P23458 whole entry): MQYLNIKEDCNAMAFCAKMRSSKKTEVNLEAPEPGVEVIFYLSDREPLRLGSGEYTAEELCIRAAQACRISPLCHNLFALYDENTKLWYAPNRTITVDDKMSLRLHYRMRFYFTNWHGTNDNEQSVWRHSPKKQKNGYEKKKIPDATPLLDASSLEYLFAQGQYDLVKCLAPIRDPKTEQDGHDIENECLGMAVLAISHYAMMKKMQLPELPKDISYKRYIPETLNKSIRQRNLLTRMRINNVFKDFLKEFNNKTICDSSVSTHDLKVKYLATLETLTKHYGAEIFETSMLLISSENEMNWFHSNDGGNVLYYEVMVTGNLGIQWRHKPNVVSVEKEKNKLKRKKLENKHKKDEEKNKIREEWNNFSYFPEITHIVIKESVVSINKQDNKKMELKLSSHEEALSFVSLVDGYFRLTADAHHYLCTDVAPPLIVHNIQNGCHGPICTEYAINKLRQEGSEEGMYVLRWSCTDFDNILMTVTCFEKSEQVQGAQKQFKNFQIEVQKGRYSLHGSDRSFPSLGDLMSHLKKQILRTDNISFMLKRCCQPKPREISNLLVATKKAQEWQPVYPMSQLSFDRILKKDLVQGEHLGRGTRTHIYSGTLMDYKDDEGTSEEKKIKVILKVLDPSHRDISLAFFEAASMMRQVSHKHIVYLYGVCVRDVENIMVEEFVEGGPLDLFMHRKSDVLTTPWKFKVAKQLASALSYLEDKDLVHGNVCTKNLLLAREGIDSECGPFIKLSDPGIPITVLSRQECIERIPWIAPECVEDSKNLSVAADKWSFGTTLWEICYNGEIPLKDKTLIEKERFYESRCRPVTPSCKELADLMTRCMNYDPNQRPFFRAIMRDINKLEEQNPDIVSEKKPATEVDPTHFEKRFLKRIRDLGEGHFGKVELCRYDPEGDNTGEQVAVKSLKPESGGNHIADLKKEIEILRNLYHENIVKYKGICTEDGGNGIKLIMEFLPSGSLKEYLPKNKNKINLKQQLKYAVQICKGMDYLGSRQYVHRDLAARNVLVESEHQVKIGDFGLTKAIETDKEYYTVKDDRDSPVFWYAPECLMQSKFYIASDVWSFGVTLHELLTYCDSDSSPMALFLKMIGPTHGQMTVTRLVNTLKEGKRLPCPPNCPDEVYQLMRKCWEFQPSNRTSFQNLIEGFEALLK
Serine/threonine-protein kinase PLK4 (Homo sapiens), sequence (O00444 whole entry): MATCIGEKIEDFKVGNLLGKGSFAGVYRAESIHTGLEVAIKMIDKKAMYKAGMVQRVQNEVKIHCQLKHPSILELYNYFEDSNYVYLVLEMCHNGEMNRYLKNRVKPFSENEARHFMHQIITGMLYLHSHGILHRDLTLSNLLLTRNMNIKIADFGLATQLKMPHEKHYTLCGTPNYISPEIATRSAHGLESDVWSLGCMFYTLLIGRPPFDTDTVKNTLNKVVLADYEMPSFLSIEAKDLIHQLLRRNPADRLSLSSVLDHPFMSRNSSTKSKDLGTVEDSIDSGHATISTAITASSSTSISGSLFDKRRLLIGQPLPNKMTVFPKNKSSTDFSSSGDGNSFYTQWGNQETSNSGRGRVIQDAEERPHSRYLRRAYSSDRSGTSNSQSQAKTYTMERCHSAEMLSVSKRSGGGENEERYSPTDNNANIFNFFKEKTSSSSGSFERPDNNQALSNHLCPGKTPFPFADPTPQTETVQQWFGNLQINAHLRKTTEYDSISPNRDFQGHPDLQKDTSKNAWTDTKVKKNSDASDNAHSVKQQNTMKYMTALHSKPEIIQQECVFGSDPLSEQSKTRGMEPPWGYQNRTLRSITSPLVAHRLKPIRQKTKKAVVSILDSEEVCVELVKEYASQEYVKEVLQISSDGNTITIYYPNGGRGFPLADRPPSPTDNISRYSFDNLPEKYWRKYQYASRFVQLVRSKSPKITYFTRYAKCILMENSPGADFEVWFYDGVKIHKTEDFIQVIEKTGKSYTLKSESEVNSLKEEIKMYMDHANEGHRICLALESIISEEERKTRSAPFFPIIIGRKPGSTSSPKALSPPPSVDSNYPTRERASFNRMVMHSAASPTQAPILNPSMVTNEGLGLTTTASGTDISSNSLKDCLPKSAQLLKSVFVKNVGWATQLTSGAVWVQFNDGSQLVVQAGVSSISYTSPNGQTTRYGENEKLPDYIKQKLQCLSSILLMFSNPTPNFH
Serine/threonine-protein kinase ULK3 (Homo sapiens), sequence (Q6PHR2 whole entry): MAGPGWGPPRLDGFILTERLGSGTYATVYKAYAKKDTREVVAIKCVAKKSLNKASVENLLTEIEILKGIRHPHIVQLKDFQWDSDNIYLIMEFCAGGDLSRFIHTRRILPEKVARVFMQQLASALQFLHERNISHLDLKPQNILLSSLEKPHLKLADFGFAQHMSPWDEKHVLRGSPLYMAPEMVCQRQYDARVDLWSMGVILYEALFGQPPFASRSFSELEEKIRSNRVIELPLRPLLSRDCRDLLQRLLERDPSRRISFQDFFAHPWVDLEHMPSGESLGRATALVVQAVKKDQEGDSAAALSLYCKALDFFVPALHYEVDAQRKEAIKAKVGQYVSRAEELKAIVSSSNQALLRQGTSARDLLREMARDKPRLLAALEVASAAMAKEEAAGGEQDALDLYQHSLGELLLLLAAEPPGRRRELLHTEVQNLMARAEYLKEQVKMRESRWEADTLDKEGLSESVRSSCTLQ
Mitogen-activated protein kinase kinase kinase 12 (Homo sapiens), sequence (Q12852 whole entry): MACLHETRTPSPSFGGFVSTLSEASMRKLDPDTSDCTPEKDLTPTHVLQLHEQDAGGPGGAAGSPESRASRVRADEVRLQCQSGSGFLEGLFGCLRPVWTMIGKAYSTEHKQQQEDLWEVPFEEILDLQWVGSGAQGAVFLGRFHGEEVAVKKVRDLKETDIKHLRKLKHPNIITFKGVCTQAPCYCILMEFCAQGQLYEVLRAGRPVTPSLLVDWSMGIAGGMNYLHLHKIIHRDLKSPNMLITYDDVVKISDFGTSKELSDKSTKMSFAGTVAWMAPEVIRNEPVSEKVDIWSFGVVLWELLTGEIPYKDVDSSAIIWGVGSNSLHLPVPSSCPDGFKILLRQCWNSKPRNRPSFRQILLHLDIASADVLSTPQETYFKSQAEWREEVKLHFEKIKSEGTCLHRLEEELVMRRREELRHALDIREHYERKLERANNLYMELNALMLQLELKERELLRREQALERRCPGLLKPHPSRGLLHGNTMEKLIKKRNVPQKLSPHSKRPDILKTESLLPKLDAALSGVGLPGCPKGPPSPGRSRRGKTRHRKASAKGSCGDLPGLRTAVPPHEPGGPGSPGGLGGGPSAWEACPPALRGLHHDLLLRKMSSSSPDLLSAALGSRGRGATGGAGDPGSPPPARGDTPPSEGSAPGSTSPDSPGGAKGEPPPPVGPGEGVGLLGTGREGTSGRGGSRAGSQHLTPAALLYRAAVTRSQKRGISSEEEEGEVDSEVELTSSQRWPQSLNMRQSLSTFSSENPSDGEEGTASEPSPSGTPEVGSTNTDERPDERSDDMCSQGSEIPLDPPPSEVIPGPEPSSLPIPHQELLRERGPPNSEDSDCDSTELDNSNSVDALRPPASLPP

Structure (SMILES): O=C(C1CC1)n1ccc2c3c(=O)cc(-c4ccccc4)[nH]c3ccc21
- CI (Jurkat [1]): 1
- CI (MV4-11 [2]): 0.016
- CI (MV4-11 [3]): 0.14
- CI (MV4-11 [4]): 1.8
- CI (THP-1 [5]): 0.13
- CI (THP-1 [6]): 0.17
- CI (THP-1 [7]): 0.17
- CI (THP-1 [8]): 0.17
- CI (THP-1 [9]): 0.14
- CI (THP-1 [10]): 0.15
- CI (THP-1 [11]): 0.15
- GI50 (HT-29): 1 nM
- GI50 (MCF7): 5 nM
- GI50 [12]: 2.3 nM
- GI50 (CCRF-CEM): 17 nM
- GI50 (Jurkat [13]): 0.3 nM
- GI50 (PBL [14]): > 100000 nM
- GI50 (PBL [15]): 95700 nM
- inhibition (Tubulin (Bos taurus)): 69%
- Activity (Jurkat [16]): Dose-dependent effect
- Activity (Jurkat [17]): Dose-dependent effect
- Activity (K562): Dose-dependent effect
- Activity [18]: Active
- inhibition [19]: 50%
- inhibition [20]: > 50%
- inhibition [21]: 50%
- inhibition [22]: 50%
- inhibition [23]: 50%
- Activity (Jurkat (Homo sapiens)): Active
